Common to all, as to test: Cell proliferation assay
Common to all, as to format: cell-based

Test [1] relates to non-small cell lung cancer cell line NCI-H460. Conditions: Homo sapiens, NCI-H460, 48 h, read-out: IC50, antiproliferation, Non-small cell lung cancer (H460). The essentials:
(§1)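 Log-phase adherent cells were seeded at 5 × 10^4 cells per mL and allowed 24 h before test compound was added at a range of concentrations for 48 h. MTT (5 mg mL−1 stock) was added for a further 4 h. Medium was removed, formazan dissolved in DMSO, and the plate read on a microplate reader. IC50 was calculated from dose–response curves of three independent assays.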

Test [2] relates to human breast cancer cell line MCF-7. As to conditions: MCF7, 48 h, read-out: IC50, antiproliferation, Human breast cancer (MCF-7). A digest of the protocol:
as §1

In test [3] the test system is human colon cancer cell line HT-29. Conditions: HT-29, 48 h, read-out: IC50, antiproliferation, Human colon cancer (HT-29). A digest of the protocol: as §1

In the case of `CC[C@@]1(O)C(=O)OCc2c1cc1n(c2=O)Cc2cc3ccccc3nc2-1` [CPT, camptothecin], the IC50 was found to be 0.04 ± 0.002 µM in test [1], 0.37 ± 0.05 µM in test [2] and 0.04 ± 0.02 µM in test [3].
